Assay [1] has as its target T1, Angiotensin-converting enzyme (Rattus norvegicus, UniProt P47820).
T1 sequence (P47820 whole entry): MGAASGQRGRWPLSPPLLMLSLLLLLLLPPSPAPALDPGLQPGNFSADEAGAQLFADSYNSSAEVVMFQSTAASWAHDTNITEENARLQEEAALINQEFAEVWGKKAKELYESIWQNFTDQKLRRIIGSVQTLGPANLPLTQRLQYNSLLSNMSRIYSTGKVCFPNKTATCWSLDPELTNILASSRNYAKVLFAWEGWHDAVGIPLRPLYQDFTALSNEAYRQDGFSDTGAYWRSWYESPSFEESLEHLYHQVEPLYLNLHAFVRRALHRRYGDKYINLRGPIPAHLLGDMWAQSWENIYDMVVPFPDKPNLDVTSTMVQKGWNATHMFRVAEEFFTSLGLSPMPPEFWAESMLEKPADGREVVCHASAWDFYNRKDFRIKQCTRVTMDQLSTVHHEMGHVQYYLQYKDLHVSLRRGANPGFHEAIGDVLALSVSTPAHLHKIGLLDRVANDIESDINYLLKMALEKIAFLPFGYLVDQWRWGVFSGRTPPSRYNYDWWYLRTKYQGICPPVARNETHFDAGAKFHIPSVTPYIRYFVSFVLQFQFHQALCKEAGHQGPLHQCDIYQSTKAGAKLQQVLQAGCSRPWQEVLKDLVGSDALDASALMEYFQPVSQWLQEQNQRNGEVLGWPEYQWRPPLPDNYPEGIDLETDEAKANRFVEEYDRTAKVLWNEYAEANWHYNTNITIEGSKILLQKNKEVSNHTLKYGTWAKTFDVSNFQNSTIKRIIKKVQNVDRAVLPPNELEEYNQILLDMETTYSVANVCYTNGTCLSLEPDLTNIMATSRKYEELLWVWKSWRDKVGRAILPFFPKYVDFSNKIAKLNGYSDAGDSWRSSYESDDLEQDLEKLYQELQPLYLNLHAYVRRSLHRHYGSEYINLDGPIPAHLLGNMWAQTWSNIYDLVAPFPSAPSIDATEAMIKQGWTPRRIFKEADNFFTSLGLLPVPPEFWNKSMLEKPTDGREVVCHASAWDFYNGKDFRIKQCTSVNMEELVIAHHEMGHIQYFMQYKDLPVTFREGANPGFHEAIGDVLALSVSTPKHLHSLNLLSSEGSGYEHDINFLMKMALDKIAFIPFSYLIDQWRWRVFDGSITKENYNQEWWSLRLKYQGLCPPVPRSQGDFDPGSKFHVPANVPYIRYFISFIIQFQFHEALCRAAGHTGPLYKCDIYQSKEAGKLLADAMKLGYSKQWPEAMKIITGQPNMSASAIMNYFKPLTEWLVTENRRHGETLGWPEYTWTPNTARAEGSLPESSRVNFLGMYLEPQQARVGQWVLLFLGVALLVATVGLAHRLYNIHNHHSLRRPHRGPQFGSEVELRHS
Kind of assay: Inhibitory activity against Angiotensin I converting enzyme.

Assay [2] concerns Canis familiaris. Kind of assay: Compound was evaluated for antihypertensive activity in conscious renal hypertensive dogs at a 10 mg/kg dose given orally. To be noted: route oral. Format: functional, Canis lupus familiaris. The essentials:
(§1)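 Conscious mongrel dogs made hypertensive by bilateral renal artery constriction (Goldblatt). Drug given by gavage in gelatine capsules; systolic pressure fall vs 0 time, observed up to 7 h; Dunnett's t test.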

Assay [3] deals with T2, Angiotensin-converting enzyme (Rattus norvegicus) (UniProt P47820).
T2 sequence (whole entry): T1 sequence (P47820 whole entry)
Kind of assay: Compound was evaluated for ACE inhibitory activity in conscious normotensive rats at a dose 1 mg/kg given intravenously by determining percent reduction in Angiotensin I converting enzyme response. The assay is classed as organism-based. On the set-up: dose 1 mg/kg.

The target of assay [4] is T2, Angiotensin-converting enzyme (Rattus norvegicus). Kind of assay: Compound was evaluated for ACE inhibitory activity in conscious normotensive rats at a dose 10 mg/kg given intravenously by determining percent reduction in Angiotensin I converting enzyme response. The assay is classed as organism-based. On the set-up: dose 10 mg/kg.
Assay [5] concerns Canis familiaris. Kind of assay: Compound was evaluated for antihypertensive activity in conscious renal hypertensive dogs at a 30 mg/kg dose given orally. Format: functional, Canis lupus familiaris. To be noted: route oral. The procedure, abridged: as §1
Assay [6] addresses T2, Angiotensin-converting enzyme (Rattus norvegicus). Kind of assay: Compound was evaluated for ACE inhibitory activity in conscious normotensive rats at a dose 10 mg/kg given intravenously by determining percent reduction in Angiotensin I converting enzyme. On the set-up: dose 10 mg/kg. The assay is classed as organism-based.

Some results are limits rather than exact numbers.

As usually defined, the IC50 is the point on the concentration scale where inhibition reaches its midpoint. A low value points to greater potency in that assay.

In the case of `O=C(S[C@H]1CCC[C@@H]1C(=O)N1CCC[C@H]1C(=O)O)c1ccccc1`, the IC50 in assay [1] came to 144 µM. On the same count and under the same terms, with `CC1(C)CC[C@@H](C(=O)N2CCC[C@H]2C(=O)O)[C@H]1SC(=O)c1ccccc1` the figure was 250 µM. Turning to `O=C(O)[C@@H]1CCCN1C(=O)[C@@H]1CCC[C@H]1S`, the SBP decrease with Canis familiaris [2] is -18%; in the assay on Canis familiaris [5] it was -21%. Further, the Reduction in assay [3] is -42%. Moreover, the Change in ACE response in assay [4] is -75%. This molecule registered an IC50 in assay [1] of 1.11 µM. The molecule `CC(C)(C)OC(=O)[C@@H]1CCCN1C(=O)[C@@H]1CCC[C@@H]1SC(=O)c1ccccc1` had an IC50 in assay [1] of 250 µM. In assay [1], `CC1(C)CC[C@H](C(=O)N2CCC[C@H]2C(=O)O)[C@H]1SC(=O)c1ccccc1` registered an IC50 of 250 µM. Same read-out and setting: with `CC1(C)CC[C@@H](C(=O)N2CCC[C@H]2C(=O)O)[C@@H]1S` the figure was 215 µM; with `O=C(S[C@H]1CCC[C@H]1C(=O)N1CCC[C@H]1C(=O)O)c1ccccc1`, 144 µM; with `O=C(O)[C@@H]1CCCN1C(=O)C1CCCC1S` (some centres not stated), 1.64 µM. Regarding `O=C(O)[C@@H]1CCCN1C(=O)[C@@H]1CCC[C@@H]1S`, in assay [3], the Reduction is -22%. Further, the Change in ACE response in assay [4] is -41%. The SBP decrease with Canis familiaris [5] is recorded as less than 10%. In assay [1], this molecule returned an IC50 of 19.5 µM. In assay [1], `CC(C)(C)OC(=O)[C@@H]1CCCN1C(=O)[C@@H]1CCC(C)(C)[C@@H]1SC(=O)c1ccccc1` yielded an IC50 of 250 µM.

`CC(C)(C)OC(=O)[C@@H]1CCCN1C(=O)[C@H]1CCC[C@@H]1SC(=O)c1ccccc1` returned an IC50 in assay [1] of 250 µM.

As to `O=C(O)[C@@H]1CCCN1C(=O)[C@@H]1CC[C@H]1S`, the SBP decrease in the assay with Canis familiaris [5] was less than 10%. In assay [1], this molecule displayed a half-maximal inhibitory concentration (IC50) of 1.26 µM. On to `CC(C)(C)OC(=O)[C@@H]1CCCN1C(=O)[C@@H]1CCC[C@H]1SC(=O)c1ccccc1`, for which the IC50 in assay [1] came out at 250 µM. For `C[C@H](CS)C(=O)N1CCC[C@H]1C(=O)O` [CAPTOPRIL], the results for the SBP decrease in the assay with Canis familiaris [2] and with Canis familiaris [5] were -15% and -19%, respectively. Turning to `O=C(S[C@H]1CC[C@@H]1C(=O)N1CCC[C@H]1C(=O)O)c1ccccc1`, the SBP decrease in the assay with Canis familiaris [2] is listed as less than 10%; in the assay on Canis familiaris [5] it was -19%. Moreover, in assay [3], the Reduction is -18%. Further, the Change in ACE response in assay [4] was -30%. Also, half-maximal inhibition in assay [1] (IC50) was put at 250 µM. Take `O=C(S[C@@H]1CCC[C@H]1C(=O)N1CCC[C@H]1C(=O)O)c1ccccc1`: the SBP decrease with Canis familiaris [2] was -15%; with Canis familiaris [5] it was -18%. Besides, in assay [4], the Change in ACE response is -80%. In assay [1], this molecule returned a half-maximal inhibitory concentration (IC50) of 0.58 µM. In assay [1], `CC1(C)CC[C@H](C(=O)N2CCC[C@H]2C(=O)O)[C@H]1S` gave a half-inhibitory concentration (IC50) of 250 µM. Take `CC(C)(C)OC(=O)[C@@H]1CCCN1C(=O)[C@@H]1CC[C@H]1SC(=O)c1ccccc1`: the half-maximal inhibitory concentration (IC50) in assay [1] is 250 µM. Regarding `O=C(O)[C@@H]1CCCN1C(=O)[C@H]1CCC[C@@H]1S`, in assay [1], the IC50 was 34.2 µM.

The molecule `CC(C)(C)OC(=O)[C@@H]1CCCN1C(=O)[C@H]1CCC[C@H]1SC(=O)c1ccccc1` yielded a concentration for half-maximal inhibition (IC50) in assay [1] of 124 µM. Compared with the last molecule, the IC50 is about 3.6-fold higher.

In assay [1], `O=C(O)[C@@H]1CCCN1C(=O)C1CCCCC1S` (some centres not stated) showed a half-inhibitory concentration (IC50) of 11.3 µM.

With `O=C(S[C@@H]1CC[C@H]1C(=O)N1CCC[C@H]1C(=O)O)c1ccccc1`, the SBP decrease with Canis familiaris [2] is -15%; in the assay on Canis familiaris [5], -17%. The figures for the Reduction in assay [3] and in assay [6] were -45% and -60%, respectively. This molecule also had an IC50 in assay [1] of 5.5 µM.

As for `CC(C)(C)OC(=O)[C@@H]1CCCN1C(=O)[C@H]1CC[C@@H]1SC(=O)c1ccccc1`, inhibition in assay [1] was half-maximal at 250 µM (IC50). Turning to `CC(C)(C)OC(=O)[C@@H]1CCCN1C(=O)[C@H]1CCC(C)(C)[C@@H]1SC(=O)c1ccccc1`, the IC50 in assay [1] was determined as 250 µM. On to `O=C(O)[C@@H]1CCCN1C(=O)[C@H]1CC[C@@H]1S`, for which the IC50 in assay [1] was 12.7 µM.

`O=C(O)[C@@H]1CCCN1C(=O)[C@H]1CCC[C@H]1S` registered a 50% inhibitory concentration (IC50) in assay [1] of 206 µM. The molecule `O=C(S[C@@H]1CCC[C@@H]1C(=O)N1CCC[C@H]1C(=O)O)c1ccccc1` gave an IC50 in assay [1] of 250 µM.

These data come from ChEMBL document CHEMBL1123522, “Angiotensin converting enzyme inhibitors as antihypertensive agents: 1-[(2-mercaptocycloalkyl)carbonyl]-L-prolines” (J Med Chem, 1986).
